In general, T/C refers to the result in the treated group divided by that in the control group, in per cent.

Molecules are shown by their SMILES.

Here are results for ten molecules from ChEMBL document CHEMBL1123321, “Synthesis and evaluation of 2-substituted 1-methyl-1-(4-tolylsulfonyl)hydrazines as antineoplastic agents” (1986).

Assay type in all cases: functional
Experiment [1] has as its system Mus musculus. The experiment can be described thus: Compound was evaluated for antineoplastic activity against mice bearing […], Optimum effective daily dose administered once daily for 6 consecutive days. The procedure, abridged:
(§1)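 B16 melanoma tissue was dispersed in serum-free Fischer's medium (1 g per 5 mL), and 0.2 mL was implanted ip per mouse. Starting 24 h after implantation, drug was given ip once daily for 6 days across a range of doses, as a suspension in 20% aq. Tween 80 and isotonic saline. Groups were five mice; vehicle controls were included. %T/C was mean survival time of treated over control ×100.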

Experiment [2] is filed under the species Mus musculus. The experiment can be described thus: Compound was evaluated for antineoplastic activity against mice bearing L1210 leukemia. Average change in body weight from onset to termination of therapy.. The procedure, abridged: (§2)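 In L1210-bearing mice, dosing was ip once daily for 6 days, beginning 24 h after implantation, with groups of five. The vehicle was a Tween 80/saline suspension. Body weight was recorded, and the read-out was the mean % change in body weight from the start to the end of therapy.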

Experiment [3] is filed under the species Mus musculus. The experiment in a line: Compound was evaluated for antineoplastic activity against mice bearing L1210 leukemia. In a few lines: (§3)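 L1210 leukemia was carried and implanted ip in mice as in earlier work. Starting 24 h after implantation, drug was given ip once daily for 6 days across a range of doses, as a Tween 80/saline suspension. Survival was scored as %T/C, the mean survival of treated over control ×100.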

Experiment [4] is filed under the species Mus musculus. The experiment in a line: Compound was evaluated for antineoplastic activity against mice bearing B6 melanoma. In a few lines: as §1
The subject of experiment [5] is Mus musculus. The experiment can be described thus: Compound was evaluated for antineoplastic activity against mice bearing L1210 leukemia. Optimum effective daily dose administered once daily for 6 consecutive days. In a few lines: as §3
The species entered for experiment [6] is Mus musculus. The experiment can be described thus: Compound was evaluated for antineoplastic activity against mice bearing B16 melanoma. The procedure, abridged:
as §1

In experiment [7] the test system is Mus musculus. The experiment in a line: Compound was evaluated for antineoplastic activity against mice bearing B16 melanoma, optimum effective daily dose administered once daily for 6 consecutive days. In a few lines:
as §1

Experiment [8] is filed under the species Mus musculus. The experiment in a line: Compound was evaluated for antineoplastic activity against mice bearing L1210 leukemia. Average change in body weight from onset to termination of therapy. The procedure, abridged:
as §2

The subject of experiment [9] is Mus musculus. The experiment can be described thus: Compound was evaluated for antineoplastic activity against mice bearing L1210 leukemia, optimum effective daily dose administered once daily for 6 consecutive days. In a few lines:
as §3

For experiment [10], the species on record is Mus musculus. The experiment can be described thus: Compound was evaluated for antineoplastic activity against mice bearing B16 melanoma. In a few lines: as §1

With `Cc1ccc(S(=O)(=O)N(C)NSc2ccccc2[N+](=O)[O-])cc1`, the OD in the experiment with Mus musculus [1] amounted to 100 mg/kg; in the experiment on Mus musculus [5], 50 mg/kg. For the same molecule, the “Average change in body weight” value was 15.5% in the experiment listed under Mus musculus [2] and -2% in the experiment listed under Mus musculus [4]. Further, the T/C stood at 151% in the experiment listed under Mus musculus [3] and 99% in the experiment filed under Mus musculus [4].

For `Cc1ccc(S(=O)(=O)N(C)NP(=O)(Oc2ccccc2)Oc2ccccc2)cc1`, the OD in the experiment on Mus musculus [1] is 100 mg/kg; in the experiment with Mus musculus [5], 150 mg/kg. For the same molecule, the entries for the “Average change in body weight” value in the experiment listed under Mus musculus [2] and in the experiment listed under Mus musculus [4] were 20.9% and 7.4%, respectively. Further, the values for the T/C in the experiment listed under Mus musculus [3] and in the experiment listed under Mus musculus [4] were 99% and 91%, respectively.

As for `Cc1ccc(S(=O)(=O)N(C)NC(=O)c2ccccc2)cc1`, the OD in the experiment on Mus musculus [1] was found to be 150 mg/kg; in the experiment on Mus musculus [5] it was 50 mg/kg. Besides, the “Average change in body weight” value in the experiment listed under Mus musculus [2] was found to be 7.5%; in the experiment listed under Mus musculus [4] it was 6.8%. Moreover, the T/C in the experiment listed under Mus musculus [3] was determined as 167%; in the experiment listed under Mus musculus [4] it was 96%.

As for `CCS(=O)(=O)NN(C)S(=O)(=O)c1ccc(C)cc1`, in the experiment filed under Mus musculus [6], the “Average change in body weight” value is given as -1.1%. For the same molecule, in the experiment with Mus musculus [7], the OD is 50 mg/kg.

On to `Cc1ccc(S(=O)(=O)N(C)NC(=O)c2ccc([N+](=O)[O-])cc2)cc1`, for which the OD was 50 mg/kg in the experiment on Mus musculus [1] and 100 mg/kg in the experiment with Mus musculus [5]. The “Average change in body weight” value is -6.3% in the experiment listed under Mus musculus [2] and 3.9% in the experiment listed under Mus musculus [4]. Further, the T/C in the experiment listed under Mus musculus [3] is 133%; in the experiment filed under Mus musculus [4] it was 97%.

Turning to `Cc1ccc(S(=O)(=O)N(C)NS(C)(=O)=O)cc1`, the “Average change in body weight” value is -1.9% in the experiment filed under Mus musculus [6] and -7.9% in the experiment filed under Mus musculus [8]. The OD was 10 mg/kg in the experiment with Mus musculus [7] and 30 mg/kg in the experiment with Mus musculus [9].

For the molecule `Cc1ccc(S(=O)(=O)N(C)NC(=O)/C=C/c2ccccc2)cc1`, the OD in the experiment on Mus musculus [1] was determined as 150 mg/kg; in the experiment with Mus musculus [5] it was 50 mg/kg. Besides, the “Average change in body weight” value in the experiment filed under Mus musculus [2] is recorded as 14.8%; in the experiment filed under Mus musculus [4], 1.8%. Besides, the T/C in the experiment filed under Mus musculus [3] and in the experiment listed under Mus musculus [4] was 94% each time.

For the molecule `Cc1ccc(S(=O)(=O)N(C)NS(=O)(=O)Cc2ccccc2)cc1`, the Average change in body weight is -2.4% in the experiment filed under Mus musculus [6] and 10.8% in the experiment listed under Mus musculus [8]. Further, the “Max T/C” value in the experiment listed under Mus musculus [6] came out at 172%. Further, the OD in the experiment on Mus musculus [7] and in the experiment with Mus musculus [9] was 50 mg/kg in each case.

As for `Cc1ccc(S(=O)(=O)N(C)NP(=O)(c2ccccc2)c2ccccc2)cc1`, the OD with Mus musculus [1] stood at 150 mg/kg; with Mus musculus [5], 50 mg/kg. The “Average change in body weight” value is recorded as 5.8% in the experiment filed under Mus musculus [2] and 0.7% in the experiment filed under Mus musculus [4]. In addition, the T/C in the experiment filed under Mus musculus [3] was 100%; in the experiment filed under Mus musculus [4], 112%.

In the case of `Cc1ccc(S(=O)(=O)NN(C)S(=O)(=O)c2ccc(C)cc2)cc1`, the Average change in body weight in the experiment filed under Mus musculus [10] is -2.7%; in the experiment filed under Mus musculus [8], 3.7%. The figures for the OD with Mus musculus [7] and in the experiment on Mus musculus [9] were 150 mg/kg and 50 mg/kg, respectively.
